Laboratory results as given in ChEMBL document CHEMBL1143177, “Antitumor effects of curcumin and structurally beta-diketone modified analogs on multidrug resistant cancer cells” (Bioorg Med Chem Lett, 2008).

What was measured:
[1] = tested on: MCF7R; test: Growth inhibition of human multidrug-resistant MCF7R cells after 72 hrs by MTS assay
[2] = Growth inhibition of human HA22T/VGH cells after 72 hrs by MTS assay
[3] = tested on: MCF7; test: Growth inhibition of human MCF7 cells after 72 hrs by MTS assay; conditions: MCF7, 72 h
[4] = biological target: Transcription factor p65 (Homo sapiens) (UniProt Q04206); test: Reduction in DNA binding activity of NF-kappaB p65 subunit in human HA22T/VGH cells after 1.5 hrs relative to control; assay type: cell-based; conditions: concentration not given here
Transcription factor p65 (Homo sapiens), sequence (Q04206 whole entry): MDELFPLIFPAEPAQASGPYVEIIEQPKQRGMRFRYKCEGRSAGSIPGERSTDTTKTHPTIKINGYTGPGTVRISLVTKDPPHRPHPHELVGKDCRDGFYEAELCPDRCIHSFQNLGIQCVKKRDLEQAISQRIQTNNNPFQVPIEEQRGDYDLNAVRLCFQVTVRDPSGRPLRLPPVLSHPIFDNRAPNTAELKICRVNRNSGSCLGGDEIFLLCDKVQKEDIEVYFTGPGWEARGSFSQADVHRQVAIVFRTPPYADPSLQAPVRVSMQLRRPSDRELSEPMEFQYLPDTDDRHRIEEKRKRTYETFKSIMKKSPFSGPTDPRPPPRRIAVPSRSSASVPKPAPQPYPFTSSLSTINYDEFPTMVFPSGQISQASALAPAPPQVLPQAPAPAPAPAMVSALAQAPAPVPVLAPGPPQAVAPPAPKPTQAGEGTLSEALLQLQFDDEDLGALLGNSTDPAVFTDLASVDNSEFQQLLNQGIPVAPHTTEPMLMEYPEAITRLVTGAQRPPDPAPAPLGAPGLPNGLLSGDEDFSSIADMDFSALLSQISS
Outline: (§1)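 HA22T/VGH cells, which have constitutively active NF-κB, were exposed to compounds at 20 µM for 1.5 or 4 h. DNA-binding activity of the NF-κB p65 subunit was measured and expressed as percent of untreated control.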

[5] = biological target: Transcription factor p65 (Homo sapiens) (UniProt Q04206); test: Reduction in DNA binding activity of NF-kappaB p65 subunit in human HA22T/VGH cells after 4 hrs relative to control; assay type: cell-based; conditions: concentration not given here
Outline: as §1

| Structure (SMILES) | IC50 [1] | IC70 [1] | IC50 [2] | IC70 [2] | IC50 [3] | IC70 [3] | inhibition [4] | inhibition [5] |
| --- | --- | --- | --- | --- | --- | --- | --- | --- |
| COc1cc(/C=C/c2cc(/C=C/c3ccc(O)c(OC)c3)on2)ccc1O | 12 µM | 24.7 µM | 12.8 µM | 18.3 µM | 13.1 µM | 23.2 µM |  |  |
| COc1cc(/C=C/C(=O)/C=C(N)/C=C/c2ccc(O)c(OC)c2)ccc1O | 54.7 µM | 81.8 µM | 33 µM | 41.1 µM | 49.9 µM | 68.1 µM |  |  |
| CO/N=C(\C=C\c1ccc(O)c(OC)c1)CC(/C=C/c1ccc(O)c(OC)c1)=N/OC | 39 µM | 52.8 µM | 32.9 µM | 40.4 µM | 36.3 µM | 43.4 µM |  |  |
| COc1cc(/C=C/C(=O)/C=C(/C=C/c2ccc(O)c(OC)c2)NC(C)C)ccc1O | 49.8 µM | 79.5 µM | 26.3 µM | 29.8 µM | 70.3 µM | 93.5 µM |  |  |
| COc1cc(/C=C/C(=O)/C=C(/C=C/c2ccc(O)c(OC)c2)NC(C)c2ccccc2)ccc1O (stereo unspecified) | > 100 µM | > 100 µM | > 100 µM | > 100 µM | > 100 µM | > 100 µM |  |  |
| COc1cc(/C=C/C(=O)CC(=O)/C=C/c2ccc(O)c(OC)c2)ccc1O [CURCUMIN] | 26.2 µM | 46.2 µM | 17.4 µM | 24.6 µM | 29.3 µM | 51.7 µM |  |  |
| COc1cc(/C=C/C(CC(/C=C/c2ccc(O)c(OC)c2)=N/OCc2ccccc2)=N\OCc2ccccc2)ccc1O | 9.3 µM | 12.9 µM | 5.9 µM | 8.4 µM | 7.1 µM | 9.2 µM | 33.7% | 64.3% |
| COc1cc(/C=C/C(=O)/C=C(/C=C/c2ccc(O)c(OC)c2)NCc2ccccc2)ccc1O | > 100 µM | > 100 µM | > 100 µM | > 100 µM | > 100 µM | > 100 µM |  |  |
| CCNC(=C\C(=O)/C=C/c1ccc(O)c(OC)c1)/C=C/c1ccc(O)c(OC)c1 | 67.6 µM | 88.8 µM | 26.1 µM | 64.4 µM | 93 µM | > 100 µM |  |  |
